Source: PubChem BioAssay
Scp1 inh: inhibitors of human Scp-1 phosphatase. AID 493091. Recombinant Scp1, phosphopeptide, malachite green phosphate absorbance. Q9GZU7. inhibition, % at 20 µM. 340,000 tested, 0.88% active;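 active = inhibition above about 50% at 20 µM, limit read from the data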;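 note: plate controls were DMSO wells with enzyme for no effect and wells lacking enzyme for full effect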
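Test system: SCP-1 phosphatase catalytic domain, residues 76-261 | Compound dosing: One concentration, 20 µM, with 1.0% DMSO | Schedule: 45 min room-temperature reaction, 5 min colour, 30 min stabiliser | Detection: Absorbance at 630 nm | Read-out basis: % inhibition of SCP-1 phosphate liberation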
STEP inh: blocks human striatal-enriched tyrosine phosphatase. P54829. recombinant STEP, OMFP fluorogenic substrate, fluorescence. inhibition, % at 20 µM. 360,000 tested, 0.25% active;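 active = inhibition at 20 µM, scaled per plate between control wells, above about 37%, limit read from the data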;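 note: 0% = DMSO with enzyme and substrate and 100% = substrate only without enzyme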
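Material: STEP (striatal-enriched tyrosine phosphatase) enzyme, cell-free | Medium: 50 mM Bis-Tris pH 6.0 with 2.5 mM DTT and 0.005% Tween 20 | Read-out: Percent inhibition scaled to no-enzyme and uninhibited-enzyme controls, plate-pattern corrected | Signal: Fluorescence read at 480 nm ex / 540 nm em | Times: 20 min reaction, room temperature, in the dark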
DNMT1 inh: DNMT1 (human) enzyme inhibition | DNMT1 molecular beacon, Hinp1I cleavage, fluorescence | 360,000 tested, 0.83% active | inhibition (reported as % activation of signal), % at 10 µM | P26358 | AID 588458; in the data active = inhibition above about 50%
SUMO1 PPI mod: alters human SUMO1 binding to SIM partners. P63165. SUMO1 binding to a labelled peptide, TR-FRET, 1 h. inhibition, % at 20 µM. 360,000 tested, 0.33% active; in the data active = inhibition above about 37%
LMPTP inh: LMPTP (human) inhibition; recombinant LMPTP-A, OMFP fluorogenic substrate, fluorescence intensity; inhibition, % at 20 µM; 360,000 tested, 0.22% active; P24666;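 active = compounds that cut the enzyme signal by at least half of the control window in the single-dose screen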;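 note: plate controls were DMSO wells with enzyme plus substrate for no effect and substrate without enzyme for full effect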
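Test system – LMPTP-A enzyme · Amount – LMPTP-A at 0.625 nM final in the reaction · Buffer or medium – Bis-Tris pH 6.0, DTT, detergent · Reagent – OMFP 400 µM · Doses – single 20 µM dose · Schedule – reaction 50 min, room temperature, dark · Detection – fluorescence intensity of OMFP turnover product · Evaluation – percent inhibition versus substrate-only and uninhibited controls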
HKDC1 inhibitor: inhibitors of human hexokinase HKDC1 | recombinant HKDC1, G6PDH/diaphorase resazurin coupled fluorescence | inhibition, % at 20 µM | 340,000 tested, 0.16% active;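 active = inhibition above about 35% when tested at 20 µM, limit read from the data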;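 note: plate controls were DMSO wells with enzyme for no effect and DMSO wells lacking enzyme for full effect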
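Test system: HK5 enzyme. Quantity: 5 µg/mL HK5 final. Reagent: glucose and ATP substrates. Schedule: 90 min reaction incubation at room temperature, dark. Technique: resazurin-to-resorufin fluorescence via G6PDH and diaphorase coupling, 525/613 nm. Control set: DMSO wells with and without enzyme mix.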
* marks the source's active call; other numbers are inactive results; · = not tested or not shown; ! = repeats disagree. This is a sample that favours compounds with a hit; in the whole collection about 1.8% have one here.

SMILES	Scp1 inh	STEP inh	DNMT1 inh	SUMO1 PPI mod	LMPTP inh	HKDC1 inhibitor
Cc1ccc(-c2nnn3c2nc(NC(C)C)c2ccccc23)cc1	-10	-1	8	-24	6	0
Cc1cc(C(=O)COC(=O)C23CC4CC(CC(O)(C4)C2)C3)c(C)n1C	5	-2	-4	0	-1	-8
COC(=O)c1c(Sc2ccccc2)c2ccccc2n1C	61*	-2	4	3	0	3
N=C1C(c2nc3ccccc3s2)=C(O)CN1NC(=O)c1ccccc1[N+](=O)[O-]	16	2	12	1	7	14
O=C(NCc1ccccn1)c1ccc2c(=O)n3nc(Nc4ccccc4)sc3nc2c1	-3	-4	32	52*	0	5
O=C(Nc1cccc([N+](=O)[O-])c1)c1cc2ccccc2cc1O	89*	5	2	33	4	0
CC(C)Nc1ccc(Nc2ccnc3cc4ccccc4cc23)cc1	-4	4	66*	-69	22	3
CC1(C(=O)NC2CCCC2)CCC(=O)N1C1CCN(Cc2ccccc2)CC1 (centres undefined)	·	2	2	1	-1	·
Cc1cnc(C)c(Nc2nc(C(N)Cc3ccc(C(F)(F)F)cc3)cs2)n1 (centres undefined)	·	-1	-18	-61	-1	·
CCCn1c(SCC(=O)Nc2ccc3c(c2)OCO3)n[nH]c1=O	-7	-2	-1	35*	-2	-3
COc1ccc(C(=O)NNS(=O)(=O)c2ccccc2)cc1OC	1	-2	-3	4	1	-7
COC(=O)C(C)N1C(=O)S/C(=C\c2ccc(-c3ccc(C(=O)O)cc3C)o2)C1=O (centres undefined)	64*	8	19	-3	2	6
O=C(/C=C/c1cccc(Cl)c1)OCC(=O)c1ccc[nH]1	·	-3	1	2	-1	·
O=C(O)CN1C(=O)/C(=C\c2cc(Br)ccc2OCc2ccc(Cl)cc2Cl)SC1=S	31	15	95*	78*	67*	25
CC(=O)NC1=NC(=O)/C(=C/c2cc(C)n(-c3ccc(NC(C)=O)cc3)c2C)S1	6	-3	-14	-10	2	14
CCOC(=O)C1=CCN(S(=O)(=O)c2ccccc2F)C1c1ccccc1 (centres undefined)	·	3	-1	3	0	·
CC(=O)c1cccc(NC(=O)CCC(=O)Oc2ccc(C)cc2)c1	-10	-3	-1	4	-1	-5
Cc1cc(=O)oc2cc(OCC(=O)Nc3ccccc3C(N)=O)c(Cl)cc12	4	0	3	62*	-1	6
O=C(Nc1ccc2c(c1)C(=O)NC2=O)c1ccc2ncsc2c1	-10	-4	-1	42*	0	0
COc1cc(NCCCCCCN)c2ncccc2c1OC	-15	2	62*	-12	29	20
Cc1cc(C)c2c(c1)NC(C(=O)O)C1CC=CC21 (centres undefined)	72*	36	76*	42*	43	12
O=C(CCN1C(=O)/C(=C/c2ccccc2Cl)SC1=S)NC1C=CS(=O)(=O)C1 (centres undefined)	-11	4	54*	1	8	1
CNc1nc2c(-c3ccc(Cl)cc3)nnn2c2ccccc12	-7	4	21	-31	76*	-7
COCCN1C(=O)CSCC1(C)C(=O)NCc1ccccc1 (centres undefined)	·	·	·	-2	-1	·
Cc1cccc2c1NC(=O)C2=O	48	3	50*	-10	1	10
COc1ccc(S(=O)(=O)N2CCN(CC(=O)c3ccc(O)c(O)c3)CC2)cc1	-5	2	3	-2	70*	0
O=C(Cc1cccs1)Nc1nc2c(ccc3ccccc32)s1	-18	0	-12	-2	4	6
O=C(O)CCCN1C(=O)/C(=C\c2ccco2)SC1=S	29	12	58*	29	2	5
